Screening results deposited in PubChem by The Scripps Research Institute Molecular Screening Center.
OXTR agonist = human OXTR agonists, primary screen, fluorescence, CHO-OTR cells, Fluo-8 calcium | Oxytocin receptor (Homo sapiens), P30559 | Fluo-8 calcium fluorescence; normalized: DMSO 0%, oxytocin 100% | activation, % at 3 µM | 320,000 tested, 0.32% active;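 active means activation above the mean of all tested compounds plus 3 SD, cutoff set per screening run, cut at about 20% in these data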;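 further: peak over basal fluorescence ratio from a 100 s FLIPR kinetic read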
CHO parental Ca = ATP-evoked calcium signal inhibitors, parental CHO, primary screen, counter-screen for OX1R antagonist project, cell-based, fluorescence, Fluo-8 calcium dye | AID 463079, 2010 | parental CHO-K1, ATP-induced calcium, Fluo-8 fluorescence | inhibition, % at 5.6 µM | 330,000 tested, 0.63% active;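 active means inhibition above that plate's mean sample inhibition plus 3 SD, cut at about 26% in these data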;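 further: 0% = ATP-challenged DMSO wells and 100% = DMSO wells without ATP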
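Measured by: calcium-sensitive Fluo-8 fluorescence / Test system: CHO parental line / Controls: ATP-challenged DMSO wells low, unchallenged DMSO wells high / Measure: % inhibition / Compound: single nominal dose of 5.6 µM per compound / Replicates: single well per compound, no replicates / Reagent: ATP as calcium-mobilizing challenge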
OXTR potentiator = human OXTR potentiators, primary screen, fluorescence, CHO-OTR cells, Fluo-8 calcium; Oxytocin receptor (Homo sapiens), P30559; Fluo-8 calcium fluorescence, potentiator mode; 0% = oxytocin EC15, 100% = EC100; activation, % at 3 µM; 320,000 tested, 0.061% active; AID 2445, 2010;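 active means activation above that plate's cutoff, the mean activation of tested compounds plus 3 SD, cut at about 6.6% in these data, passing the limit was not always enough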;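 further: 100% uses oxytocin at 75 nM as the full agonist control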
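test system = CHO-OTR cells, human receptor | compound = single-point 3.0 µM | schedule = 6 min compound pre-incubation at room temperature, 100 s kinetic read | signal = Fluo-8 no-wash calcium dye fluorescence, excitation 470-495 nm, emission 515-575 nm | repeats = single well per compound, singlicate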
OX1R antag-1 = OX1R (HCRTR1) antagonists, primary screen, fluorescence, CHO/OX1R cells, Fluo-8 calcium, orexin A; Orexin/Hypocretin receptor type 1 (Homo sapiens), O43613; Fluo-8 calcium fluorescence; inhibition, % at 5 µM; 330,000 tested, 0.43% active;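 active means inhibition above its plate's threshold, mean inhibition of all tested compounds on the plate plus 3 SD, cut at about 37% in these data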;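 further: 0% = orexin A challenge wells and 100% = SB-334867-A antagonist wells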
Target sequence (O43613 whole entry, looked up): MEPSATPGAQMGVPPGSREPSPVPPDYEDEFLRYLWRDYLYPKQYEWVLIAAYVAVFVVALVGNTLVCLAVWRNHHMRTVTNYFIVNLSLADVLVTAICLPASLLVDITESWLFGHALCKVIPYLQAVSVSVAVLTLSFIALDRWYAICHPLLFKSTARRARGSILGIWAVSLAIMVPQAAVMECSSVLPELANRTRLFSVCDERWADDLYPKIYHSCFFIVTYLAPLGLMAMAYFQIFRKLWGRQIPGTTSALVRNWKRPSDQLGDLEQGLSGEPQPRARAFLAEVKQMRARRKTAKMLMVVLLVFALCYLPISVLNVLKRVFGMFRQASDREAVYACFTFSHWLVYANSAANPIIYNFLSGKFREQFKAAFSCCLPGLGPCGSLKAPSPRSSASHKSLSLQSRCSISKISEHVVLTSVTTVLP
OX1R antag-2 = antagonists of human orexin 1 receptor (OX1R); OX1R-expressing cells, FRET antagonist read-out; AID 485270, 2010; inhibition, % at 6.6 µM; Orexin/Hypocretin receptor type 1 (Homo sapiens), O43613; 330,000 tested, 1.8% active; in the data active means inhibition mostly above about 38%, no sharp cut-off; inactive means mostly below about 40%;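 further: 0% = agonist challenge alone and 100% = reference antagonist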
V1R ag counter = agonists of human V1a receptor, primary screen, counter-screen for OXTR agonist project, fluorescence, CHO-V1R cells. Vasopressin V1a receptor (Homo sapiens), P37288. AID 2797, 2010. activation, % at 3 µM. Fluo-8 calcium fluorescence, agonist mode; 0% DMSO, 100% 3 nM vasopressin. 320,000 tested, 0.25% active;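 active means activation above the mean activation of all tested compounds plus 3 SD, per screening run, cut at about 20% in these data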;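 further: signal is peak over basal fluorescence ratio across a 100 second FLIPR read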
* marks the source's active call; other numbers are inactive results; . = no result given. Most compounds without a hit are left out; they make up all but 2.6% or so of the library.

SMILES | OXTR agonist | CHO parental Ca | OXTR potentiator | OX1R antag-1 | OX1R antag-2 | V1R ag counter
CCOc1ccc(S(=O)(=O)Nc2cnc3ccccc3c2)cc1 | 5.3 | 34.9* | -12.6 | -3.9 | 27.7 | 8.2
CN(C)C=Nc1c(Br)cc(Br)c2nonc12 | 106.3* | 64.4* | -17.4 | 58.0* | 42.7 | 84.2*
CCOC(=O)c1c(CSc2ccccc2)oc2ccc(O)cc12 | -1.2 | 25.6* | -10.7 | -1.4 | 24.0 | 0.0
CCOC(=O)c1c(CN2CCCCC2)oc2ccc(OC)cc12 | -0.6 | -16.8 | -3.1 | -22.1 | 9.6 | -0.9
COc1ccccc1C(=O)NCC(c1ccco1)N1CCc2ccccc21 (stereo not given) | -1.3 | -36.1 | -5.4 | -35.1 | 15.5 | -1.7
COc1ccc(-n2nc3c(N)n[nH]c3cc2=O)cc1 | 0.5 | -8.7 | 2.5 | -7.2 | 53.6* | 0.7
Cc1cccc(C=Nc2ccc3c4c(cccc24)CC3)c1O | 8.9 | 38.9* | -5.7 | 54.0* | 17.3 | 24.5*
O=C(O)CCCNc1cc(N2CCN(C(=O)c3ccco3)CC2)c2noc3c2c1C(=O)c1ccccc1-3 | 2.8 | -15.9 | -1.6 | -20.2 | 57.6* | 3.3
Cc1ccc(NC(=O)c2cc(-c3cccc(O)c3)on2)cc1C | -0.2 | 20.9 | -3.5 | 13.0 | 37.9* | 0.9
COC(=O)c1ccc(CO/N=C/c2ccc(OC)cc2OC)cc1 | -1.6 | -14.6 | -15.4 | -16.0 | 5.8 | -0.6
CC(=O)N(Cc1ccccc1)c1ncc2c(n1)c(=O)c(C#N)c1ccccn12 | -0.5 | -15.0 | -5.8 | 4.3 | 63.3* | -0.9
CCOC(=O)c1sc(NC(=O)CSc2nc(C)cc(C)n2)c(C#N)c1C | 4.1 | -10.1 | -1.1 | -11.2 | 10.5 | 3.5
COc1cccc2[nH]c3c(N4CCC5(CC4)OCCO5)ncnc3c12 | -2.4 | -10.2 | -13.6 | -18.3 | 11.5 | -2.4
Cc1cccn2c(=O)c3cc(C(=O)NC4CCCC4)c(=N)n(CC4CCCO4)c3nc12 (stereo not given) | 0.0 | -17.9 | -2.6 | -25.8 | 54.9* | 0.2
O=C(Nc1cccc(-c2csc(-c3ccccc3)n2)c1)c1cccs1 | 0.9 | -6.5 | -8.1 | 0.3 | 67.2* | 3.5
C=CCN(c1ccc(C(=O)NCCCn2ccnc2)cc1)S(C)(=O)=O | -0.3 | -10.7 | 2.5 | -4.6 | 7.8 | 0.0
COC(=O)[C@H](CCSC)NC(=O)Cn1cnc(C(=O)Nc2ccc(C)c(C)c2)n1 | . | -6.6 | . | -14.4 | 4.4 | .
CCCC(=O)Nc1nc2c(C)c(Cl)ccc2s1 | -1.3 | 8.6 | -9.2 | -2.2 | 26.6 | 3.3
CC(=O)Nc1cccc(NC(=O)C(=O)NCC(c2ccco2)N2CCc3ccccc3C2)c1 (stereo not given) | 7.9 | -4.5 | -17.3 | -29.2 | 8.9 | 7.6
Cc1cc(Br)c(NC(=O)COC(=O)CC2CC3CCC2C3)c(Br)c1 (stereo not given) | -1.5 | -28.5 | 8.0 | -31.1 | 9.2 | -1.0
CCN1CCN(C(=O)Cn2ncc3c2-c2ccccc2OC3)CC1 | 1.2 | -3.9 | 0.7 | -21.8 | 4.4 | 0.7
COc1ccc(/C=C2\SC(=S)N(NS(=O)(=O)c3ccc(C)cc3)C2=O)c(OC)c1 | -0.4 | 11.6 | -1.9 | -12.7 | 60.0* | 2.8
CCCn1nc(NS(=O)(=O)c2cccc3nonc23)c2cc3cccc(C)c3nc21 | -0.5 | -22.9 | -8.1 | -2.1 | 52.1* | 5.8
Nc1ccccc1Nc1ccncc1[N+](=O)[O-] | 0.9 | -3.6 | -8.3 | -7.2 | 24.2 | -0.8
CC(C)(O)c1[nH]c2ccc(C#N)cc2c1C(C)(C)O | 1.1 | -14.1 | 1.7 | -17.6 | 16.1 | 0.0
